Source: PubChem BioAssay
HSV replic up = increases HSV replication in cells; HSV replication augmentation in cells, fold increase; maximum fold increase; actives 0.005% (n = 220,000); in the data active means maximum fold increase above about 1.5; tested in PC3 cells
STAT1 blocker = inhibitors of IFN-gamma induced STAT1 signaling; NIH 3T3 STAT1-luciferase reporter, luminescence; inhibition, % at 5.5 µM; actives 0.35% (n = 200,000); AID 920;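 active means inhibition above a set limit, the mean inhibition across all tested compounds plus 3 SD, cut at about 34% in these data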;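 further: 0% = IFN-gamma with DMSO and 100% = IFN-gamma with 300 µM nifuroxazide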
KCC2 mod = modulates chloride dependent transport by human KCC2 | KCC2 cells, thallium flux FluoZin-2 fluorescence | B-score of Tl+ flux slope (higher = more flux/activation; lower = inhibition) at 10 µM | actives 2.2% (n = 190,000) | AID 1456;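 active means thallium flux slope and its plate-corrected score both differing from the plate sample mean at a set confidence after two filtering rounds, in either direction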;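 further: slope of fluorescence scaled to starting intensity during 10 to 20 s after thallium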
Target sequence (Q9H2X9 whole entry, looked up): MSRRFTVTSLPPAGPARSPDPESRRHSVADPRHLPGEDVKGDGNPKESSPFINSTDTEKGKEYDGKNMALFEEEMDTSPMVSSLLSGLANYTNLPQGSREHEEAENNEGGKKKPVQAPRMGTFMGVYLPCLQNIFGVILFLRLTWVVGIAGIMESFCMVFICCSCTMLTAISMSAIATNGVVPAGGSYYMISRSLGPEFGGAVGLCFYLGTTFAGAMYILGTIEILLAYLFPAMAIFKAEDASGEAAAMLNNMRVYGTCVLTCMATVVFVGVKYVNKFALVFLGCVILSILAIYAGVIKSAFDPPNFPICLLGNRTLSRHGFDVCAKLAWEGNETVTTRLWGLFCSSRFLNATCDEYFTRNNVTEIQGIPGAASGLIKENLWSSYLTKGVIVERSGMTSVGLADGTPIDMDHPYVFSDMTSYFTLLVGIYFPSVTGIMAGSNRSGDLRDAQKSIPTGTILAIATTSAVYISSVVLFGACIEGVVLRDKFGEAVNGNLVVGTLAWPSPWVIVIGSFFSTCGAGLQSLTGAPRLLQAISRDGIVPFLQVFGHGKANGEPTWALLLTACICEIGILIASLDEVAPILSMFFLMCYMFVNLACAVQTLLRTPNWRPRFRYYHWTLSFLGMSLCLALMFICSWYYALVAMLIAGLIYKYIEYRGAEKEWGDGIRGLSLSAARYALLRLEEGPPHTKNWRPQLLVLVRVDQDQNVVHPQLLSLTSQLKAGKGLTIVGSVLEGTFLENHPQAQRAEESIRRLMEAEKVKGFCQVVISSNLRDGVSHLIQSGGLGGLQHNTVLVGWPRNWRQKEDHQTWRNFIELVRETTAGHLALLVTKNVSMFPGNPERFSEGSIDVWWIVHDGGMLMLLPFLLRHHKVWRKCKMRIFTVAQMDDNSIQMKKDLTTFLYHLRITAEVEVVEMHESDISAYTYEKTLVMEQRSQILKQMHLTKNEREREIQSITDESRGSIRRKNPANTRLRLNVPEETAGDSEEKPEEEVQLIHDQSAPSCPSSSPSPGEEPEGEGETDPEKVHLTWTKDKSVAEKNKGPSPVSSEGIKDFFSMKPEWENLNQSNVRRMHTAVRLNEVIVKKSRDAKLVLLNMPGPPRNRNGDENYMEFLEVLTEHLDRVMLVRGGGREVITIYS
STAT1 act = STAT1 signaling activation | actives 2.6% (n = 200,000) | AID 932 | NIH 3T3 STAT1-luciferase reporter, IFN-gamma, luminescence; 100% = IFN-gamma alone, no compound | activation (% of control), % at 5.5 µM;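 active means activation above the screen-wide mean activation plus 3 SD, cut at about 130% in these data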;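 further: raw ratio to IFN-gamma control signal so 100% means no change and 0% no light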
STAT3 act = STAT3 signaling activation. U3A cells, IL-6 STAT3-luciferase reporter, luminescence; 100% = signal with IL-6 EC80 alone. activation (% of control), % at 5.6 µM. actives 0.91% (n = 190,000). AID 871;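 active means activation above the screen-wide mean of compound activation plus 3 SD, cut at about 130% in these data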;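 further: 0% = background luminescence of wells with medium and substrate only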
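Detection: reporter luminescence signal / Assay system: STAT1-lacking human U3A cells, STAT3 luciferase reporter / Incubation: compound pre-incubation 1 h before IL-6, then 6 h stimulation at 37 °C / Control set: IL-6-only high control / Read-out: % activation relative to IL-6 control / Probe or stimulus: Interleukin-6, 33 ng/mL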
STAT3 inh-1 = inhibitors of IL-6 induced STAT3 signaling. U3A cells, IL-6 STAT3-luciferase reporter, luminescence; host cell line lacks STAT1. inhibition, % at 5.5 µM. actives 0.89% (n = 190,000);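 active means inhibition above the mean inhibition across all screened compounds plus 3 SD, cut at about 44% in these data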;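 further: 0% = DMSO only wells and 100% = 100 µM nifuroxazide control wells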
STAT3 inh-2 = confirmation of STAT3 signaling inhibitors | shares compounds with STAT3 inh-1 | U3A cells, IL-6 STAT3 luciferase reporter, luminescence; cell line lacks STAT1 | inhibition, % at 5.7 µM | actives 45% (n = 1,200) | AID 1265;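 active means inhibition above the hit cutoff computed for the primary STAT3 screen, cut at about 44% in these data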;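 further: 0% = IL-6 plus DMSO and 100% = IL-6 plus nifuroxazide control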
NFkB inh STAT3ct = inhibits NF-kappaB, counter-screen to STAT3 inhibitors. shares compounds with STAT3 inh-1. HEK293T NF-kB luciferase reporter, TNF-alpha induced. inhibition, % at 5.7 µM. actives 36% (n = 1,200);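 active means inhibition above the mean of solvent-only control wells plus 3 SD, cutoff set per campaign, cut at about 13% in these data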;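 further: 0% = TNF-alpha with DMSO and 100% = TNF-alpha with MG high control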
STAT1 inh STAT3c = STAT1 inhibition in STAT3 inhibitor counter-screen; AID 1317; shares compounds with STAT3 inh-1; NIH 3T3 STAT1-luciferase reporter, IFN-gamma induced, luminescence; inhibition, % at 5.7 µM; actives 27% (n = 1,200);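 active means inhibition above the mean plus 3 SD of solvent-only control wells, limit set per screening run, cut at about 16% in these data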;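 further: 0% = DMSO with IFN-gamma and 100% = nifuroxazide control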
* = called active by the depositor; i = inactive; ? = inconclusive; . = not tested or not shown. An excerpt weighted towards active compounds, which were near 5.5% of everything screened.

SMILES	HSV replic up	STAT1 blocker	KCC2 mod	STAT1 act	STAT3 act	STAT3 inh-1	STAT3 inh-2	NFkB inh STAT3ct	STAT1 inh STAT3c
COc1cccc(COc2cc3ccccc3nc2C)c1	i	15	-0.17	86	39	80*	76*	21*	8
Fc1ccc(/C=C2\CCCC3=C2Nc2ncnn2C3c2ccc(F)cc2)cc1 (stereo unspecified)	i	5	-0.84	96	63	45*	32	3	19*
Cc1nn(C)cc1-c1n[nH]c(=S)n1-c1ccc(F)cc1	i	5	0.57	96	97	4	.	.	.
CC(C)C(=O)Nc1ccc2nn(-c3ccccc3)nc2c1	i	-19	0.047	116	63	48*	15	-34	-155
COc1ccc(-c2nn(C)c(=O)c3ccccc23)cc1NC(=O)COc1ccc(C)cc1	i	16	0.92	86	46	65*	49*	10	13
Cc1ccnc(NC(=O)/C=C/c2ccccc2Cl)c1	i	-23	0.97	121	55	55*	28	-9	-100
O=C(c1cccc(NS(=O)(=O)c2ccc(F)c(F)c2)c1)N1CCN(Cc2ccccc2)CC1	i	-6	-2.3	105	106	-7	.	.	.
Cc1cc(C)nc(NC(=O)CSc2ncccn2)n1	i	5	1.3	96	100	9	.	.	.
O=C(Nc1ccc(S(=O)(=O)N2CCCC2)cc1)c1ccc(CN2CCOCC2)cc1	.	5	.	95	50	65*	52*	15*	13
O=C(Nc1ccc(S(=O)(=O)N2CCCC2)cc1)c1cnccn1	i	10	0.33	89	99	4	.	.	.
CC(C)CNC(=O)CCc1c[nH]c2ccccc12	i	5	-0.52	95	92	13	.	.	.
Cn1c2c(c(=O)n(C)c1=O)C(c1ccccc1Cl)C(C#N)=C(N)O2 (stereo unspecified)	i	.	0.07	.	.	.	.	.	.
c1ccc2oc(C3=NNC(=NC4CC4)SC3)cc2c1	i	-19	0.32	117	51	57*	23	-19	-54
O=C(C1CC(c2ccc(F)cc2)=NO1)N1CCN(c2ccccc2)CC1 (stereo unspecified)	i	-2	.	102	100	5	.	.	.
CCN(CC)S(=O)(=O)c1cc(NC(=O)Cn2ncc(Cl)c(Cl)c2=O)ccc1C	i	.	.	.	.	.	.	.	.
O=C(c1cc(-c2ccc3c(c2)OCO3)on1)N1CCOCC1	i	-14	-0.04	112	59	52*	5	-10	-48
CCC1(CC)NC(=O)N(CC(=O)OCC(=O)Nc2ccc(F)c(F)c2F)C1=O	i	-5	0.058	103	104	1	.	.	.
N#Cc1ccc(Cn2ccnc2C(=O)Nc2ccccc2)cc1	i	-15	0.19	114	107	-8	.	.	.
Cc1ccccc1C1(CCN2CCCCC2)CCOC(C)(C)C1 (stereo unspecified)	i	2	0.051	99	108	-11	.	.	.
CN(C)/C=C/C1=C([N+](=O)[O-])C(c2cccc([N+](=O)[O-])c2)NC(=O)N1 (stereo unspecified)	i	.	0.5	.	.	.	.	.	.
O=C(c1ccccc1)c1cnc(-c2ccccc2)s1	i	-33	0.63	130*	59	52*	17	-30	-77
CCOc1ccccc1NC1=NC2CS(=O)(=O)CC2S1 (stereo unspecified)	i	.	0.5	.	.	.	.	.	.
Cc1nn(C)cc1/C=C/C(=O)c1ccc(O)cc1	i	-22	-0.077	119	118	-26	.	.	.
CCCCCOc1ccc(Br)cc1CSC(=N)N	i	33	1.2	70	61	49*	63*	23*	21*
CCC(=O)c1ccc(OCc2ccc(C(=O)c3ccccc3)cc2)cc1	i	27	1.8	73	62	50*	43	8	19*
SMILES	HSV replic up	STAT1 blocker	KCC2 mod	STAT1 act	STAT3 act	STAT3 inh-1	STAT3 inh-2	NFkB inh STAT3ct	STAT1 inh STAT3c
COc1cc(-c2nnc(SCC(=O)/C(C#N)=C(\C)N)o2)cc(OC)c1OC	i	3	.	97	104	-4	.	.	.
Cc1ccc(C(=O)C[n+]2cc(-c3ccc(C)cc3)n3c2CCCCC3)cc1	.	28	0.014	75	46	71*	60*	-1	27*
O=C(C1CCC(CNc2nc(=S)[nH]c3ccccc23)CC1)N1CCN(c2ccccn2)CC1 (stereo unspecified)	.	10	.	91	58	50*	52*	8	35*
COCCN(CCOC)C(=O)c1cc2c(=O)n3ccccc3nc2s1	i	-8	.	108	114	-11	.	.	.
COc1cccc(C(=O)Nc2ccc(C(=O)O)cc2)c1	i	-9	1.8	108	114	-12	.	.	.
O=C(CCl)N(c1ccccc1)c1c[nH]c2ccccc12	i	34	-1.8	69	64	45*	31	19*	28*
COc1ccc(-n2c(C)nc3c(cnn3-c3ccc(Cl)cc3)c2=O)cc1	i	13	-1.4	88	60	52*	42	9	8
O=S(=O)(c1ccccc1)N1CCCC1c1nc2ccccc2s1 (stereo unspecified)	i	-3	.	103	92	13	.	.	.
C/C(=N/NC(=O)c1cccs1)c1c(C)[nH]n(-c2nc3ccccc3s2)c1=O	?	-4	-2	103	53	56*	6	3	-4
CCOc1ccc(-c2c[n+]3c(n2-c2ccccc2)CCCCC3)cc1	i	28	-1.3	74	51	56*	73*	5	28*
CC1CC(C)(C)Nc2ccc(OC(=O)c3ccco3)cc21 (stereo unspecified)	i	20	0.83	82	53	62*	31	25*	11
Cc1ccc(-c2cc(-c3ccccc3)no2)c(O)c1	i	-14	-0.11	113	56	49*	7	18*	-21
Cc1cc(C=O)c(C)n1-c1cccc(C(=O)O)c1	i	3	0.55	96	102	2	.	.	.
C=CC[n+]1c(-c2ccc(C)cc2)csc1Nc1ccc(NC(C)=O)cc1	i	33	0.51	69	50	63*	52*	18*	15
O=C(Nc1ccc(S(=O)(=O)N2CCCCC2)cc1)c1ccc(CN2CCOCC2)cc1	i	12	-0.15	86	33	83*	80*	29*	9
O=C(/C=C/c1ccc(Cl)cc1Cl)Nc1cccc(S(=O)(=O)NC2=NCCC2)c1	i	22	0.59	78	57	52*	33	6	-5
